Screening results from PubChem.
Only some compounds are listed: those with a hit (about 0.89% of all), similar ones and a draw of the others.
hiPSC survival = increases survival of single human iPS cells | hiPSC single-cell survival, ATPlite luminescence; 100% = ROCK inhibitor wells, 0% = DMSO | survival enhancement, % at 20 µM | 0.044% of 360,000 active; in the data active = survival enhancement above about 18%;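 also: cells exposed to compounds for 16 hours before the ATP read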
Arrestin-AP2 inh = inhibitors of human beta-arrestin and AP2 interaction | FITC-arrestin peptide / GST-AP2 beads, flow cytometry; AP2 beta2 appendage carries R879A mutation | inhibition, % at 10 µM | 0.31% of 340,000 active;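 active = inhibition above a set limit, near 3 SD of compounds lacking own fluorescence, cut at about 54% in these data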
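System: GST-AP2 R879A glutathione beads. Medium: PBS with 0.05% Tween 20 and 0.1% BSA. Also added: FITC-arrestin peptide, 50 nM. Incubation: 12 min plus 1 h, RT. Measured by: high-throughput flow cytometry of beads, ex 488, em 535 nm. Evaluation: percent drop in bead-associated FITC signal.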
PG9 binder = small molecules binding HIV-1 gp120 antibody PG9; AID 624416; 0.43% of 360,000 active; TR-FRET gp120-PG9 antibody binding; inhibition, % at 6.7 µM; in the data active = inhibition above about 8.5%
ABCB6 inh MLPCN = blocks the human ABCB6 transporter | Q9NP58 | K562-ABCB6 porphyrin accumulation, flow cytometry, 1 h; hits give low values | fluorescence ratio to DMSO, % at 10 µM | 0.19% of 360,000 active | AID 602162;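 active = fluorescence ratio to DMSO below 75%, the collection mean minus 3 SD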;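 also: signal is porphyrin accumulated inside mitochondria; lower ratio means ABCB6 inhibition with less porphyrin fluorescence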
Target sequence (Q9NP58 whole entry, looked up): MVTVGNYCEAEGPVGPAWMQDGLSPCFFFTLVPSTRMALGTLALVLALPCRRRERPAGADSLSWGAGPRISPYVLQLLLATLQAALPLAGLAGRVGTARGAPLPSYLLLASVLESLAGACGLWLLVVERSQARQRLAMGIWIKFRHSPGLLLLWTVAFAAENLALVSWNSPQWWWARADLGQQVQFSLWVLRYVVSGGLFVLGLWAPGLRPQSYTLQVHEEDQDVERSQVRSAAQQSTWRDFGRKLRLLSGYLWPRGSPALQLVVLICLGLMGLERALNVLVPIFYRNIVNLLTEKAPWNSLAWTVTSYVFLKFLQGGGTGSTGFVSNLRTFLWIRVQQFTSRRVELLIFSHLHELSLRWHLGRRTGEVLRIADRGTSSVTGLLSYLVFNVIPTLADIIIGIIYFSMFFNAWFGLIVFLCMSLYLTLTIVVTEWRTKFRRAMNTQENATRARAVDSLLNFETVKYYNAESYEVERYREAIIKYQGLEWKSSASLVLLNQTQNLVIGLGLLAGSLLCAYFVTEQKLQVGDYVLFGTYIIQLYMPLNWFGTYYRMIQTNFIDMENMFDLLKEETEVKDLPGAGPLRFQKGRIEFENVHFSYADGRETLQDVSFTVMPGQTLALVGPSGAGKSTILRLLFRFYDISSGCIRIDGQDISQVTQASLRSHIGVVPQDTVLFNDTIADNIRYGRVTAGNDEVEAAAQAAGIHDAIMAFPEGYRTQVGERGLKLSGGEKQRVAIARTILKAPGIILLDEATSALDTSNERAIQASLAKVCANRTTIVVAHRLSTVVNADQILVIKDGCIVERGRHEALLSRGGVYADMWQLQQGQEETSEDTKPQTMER
PG9 bind confirm = confirmation of small molecules binding HIV-1 gp120 antibody PG9; shares compounds with PG9 binder; TR-FRET PG9 antibody binding, biochemical; inhibition, % at 6.7 µM; 90% of 1,500 active; AID 651571; in the data active = inhibition above about 9%
PGV04 Ab binding = PGV04 control antibody binding, counter-screen; shares compounds with PG9 binder; TR-FRET PGV04 antibody-gp120 binding, biochemical; inhibition, % at 6.7 µM; 95% of 1,500 active; AID 651604; in the data active = inhibition above about 9.5%
PG9 bind DR = small molecules binding HIV-1 gp120 antibody PG9; TR-FRET PG9 antibody-gp120 binding inhibition; IC50, µM; 95 tested, under 10 active; shares compounds with PG9 binder; in the data active = IC50 below about 10 µM
PGV04 binding DR = counter-screen for PG9 binders: binding to control antibody PGV04; 20% of 95 active; shares compounds with PG9 binder; IC50, µM; TR-FRET binding to control antibody PGV04
PG126 DR counter = PG126 binding, dose response counter-screen. shares compounds with PG9 binder. TR-FRET binding to antibody PG126, counterscreen. IC50, µM. 20% of 95 active
Each line names hits and unclear results; the compound was inactive in the other large screens (follow-up assays come after a bar, where shown). Rule as the data show it, unless noted: active = IC50 below about 9 µM; inactive = the rest.

O=C1C(=O)N(CCN2CCOCC2)C(c2cccc(Cl)c2)/C1=C(\O)c1ccc2c(c1)OCCO2 (stereo not given)	PG9 binder 32 | PG9 bind confirm 36 | PGV04 Ab binding 42
C=CCN1C(=O)c2n[nH]c(COC)c2C1c1ccc(F)cc1 (stereo not given)	none (no result: hiPSC survival, Arrestin-AP2 inh, ABCB6 inh MLPCN)
COc1ccc(NC(=O)N(C)C[C@H]2OCc3cn(nn3)CCCC(=O)N([C@H](C)CO)C[C@@H]2C)cc1	none (no result: hiPSC survival, Arrestin-AP2 inh, ABCB6 inh MLPCN)
CC1CCCCN1S(=O)(=O)c1ccc(N(C(=O)c2cnccn2)C(C(=O)NC2CCCCC2)c2cccs2)cc1 (stereo not given)	none
O=C(C[C@H]1CC[C@@H](NC(=O)Nc2ccc3c(c2)OCO3)[C@@H](CO)O1)NCc1ccccc1	PG9 binder 14 (no result: hiPSC survival, Arrestin-AP2 inh, ABCB6 inh MLPCN) | PG9 bind confirm inactive | PGV04 Ab binding 19
CC(OC(=O)/C=C/c1ccc2ccccc2n1)C(=O)NCc1ccccc1 (stereo not given)	PG9 binder 15.3 | PG9 bind confirm 11.4 | PGV04 Ab binding 13.2
Fc1ccc2nc(Nc3nc4c(F)cc(F)cc4s3)sc2c1	none
CCCCOc1cccc(C2/C(=C(\O)c3ccc4c(c3)OCCO4)C(=O)C(=O)N2CCN2CCOCC2)c1 (stereo not given)	PG9 binder 10 | PG9 bind confirm 18 | PGV04 Ab binding 31
COc1cccc(C2C(C(=O)c3cccs3)=C(O)C(=O)N2c2cc(C)on2)c1 (stereo not given)	none
Oc1ccc(C=Nc2ccc(N3CCOCC3)cc2)c(O)c1	none
CCN(CC)c1ccc2cc(-c3nc4ccccc4n3C)c(=O)oc2c1	PG9 binder 10.1 | PG9 bind confirm 11.4 | PGV04 Ab binding 17.2
Fc1cccc2sc(Nc3nc4ccccc4s3)nc12	PG9 binder 14.0 | PG9 bind confirm 12.9 | PGV04 Ab binding 28.8
O=C(NCCC1=CCCCC1)c1coc(=O)c(Br)c1	PG9 binder 46 | PG9 bind confirm 57 | PGV04 Ab binding 64
CC(C)C[C@H]1COc2cccc(F)c2S(=O)(=O)N1	none (no result: hiPSC survival, Arrestin-AP2 inh, ABCB6 inh MLPCN)
CC(=O)C1=C(C)N(Cc2ccc(F)cc2)C(=S)NC1c1ccc(Cl)cc1 (stereo not given)	none (no result: hiPSC survival, Arrestin-AP2 inh, ABCB6 inh MLPCN)
CC(C)CNc1cccc2c1S(=O)(=O)N[C@@H](C)CO2	none (no result: hiPSC survival, Arrestin-AP2 inh, ABCB6 inh MLPCN)
Cc1cc(-n2c(C)cc(C(=O)COc3ccc(Cl)cc3C(N)=O)c2C)no1	PG9 binder 11 | PG9 bind confirm 21 | PGV04 Ab binding 34
CCOc1cc(OCC)cc(C(=O)NCc2ccco2)c1	PG9 binder 8.9 | PG9 bind confirm inactive | PGV04 Ab binding inactive
COC(=O)Cc1nnn2c1[C@H](C)[C@H](c1ccccc1Br)OC[C@H](C)C2	none (no result: hiPSC survival, Arrestin-AP2 inh, ABCB6 inh MLPCN)
Cc1ccc(C)c(Cn2c(=O)n(CCC(=O)NCc3ccco3)c(=O)c3sccc32)c1	PG9 binder 11.7 | PG9 bind confirm 13.2 | PGV04 Ab binding 17.6
O=[N+]([O-])c1ccc(COc2cccc(CO)c2)cc1	none (no result: hiPSC survival, Arrestin-AP2 inh, ABCB6 inh MLPCN)
O=C(C(=O)N1CCC(CNS(=O)(=O)c2cccc(C(F)(F)F)c2)CC1)c1cc2ccccc2o1	none (no result: hiPSC survival, Arrestin-AP2 inh, ABCB6 inh MLPCN)
O=C1C(=O)N(Cc2cccnc2)C(c2cccc([N+](=O)[O-])c2)/C1=C(\O)c1ccc2c(c1)OCCO2 (stereo not given)	none
CCOC(=O)c1c(-c2cccs2)csc1NC(C)=O	none
O=C(Nc1ccc2c(c1)C(=O)NC2=O)c1cc(Cl)ccc1Cl	PG9 binder 9.5 | PG9 bind confirm 10.1 | PGV04 Ab binding 15.3
COc1ccc(-c2c(C)sc(NC(=O)c3ccnn3C)c2C#N)cc1	PG9 binder 52 | PG9 bind confirm 60 | PGV04 Ab binding 61
COc1ccc(-c2nnc(SCc3nc4ccccc4c(=O)[nH]3)o2)cc1	PG9 binder 8.9 | PG9 bind confirm 11.6 | PGV04 Ab binding 14.4
Cc1cc2c(c(=O)o1)[C@@]1(C(=O)N(C)c3c(Br)cccc31)C1=C(CCCC1=O)O2	none (no result: hiPSC survival, Arrestin-AP2 inh, ABCB6 inh MLPCN)
O=C(c1ccc2ncsc2c1)N1CCN(c2ccccc2Cl)CC1	none
N#Cc1cccc(NC(=O)CSc2nnc(-c3n[nH]c4ccccc34)o2)c1	PG9 binder 9.4 | PG9 bind confirm inactive | PGV04 Ab binding 10
Cc1ccc(-c2nc3cccnc3s2)cc1NC(=O)C1c2ccccc2Oc2ccccc21	PG9 binder 19 | PG9 bind confirm 30 | PGV04 Ab binding 63
C[C@@H]1COc2cc(NCCO)ccc2S(=O)(=O)N1	none (no result: hiPSC survival, Arrestin-AP2 inh, ABCB6 inh MLPCN)
Cc1cc(C)c2nc(SCC(=O)NC(=O)c3cccn3C)cc(C)c2c1	PG9 binder 15 | PG9 bind confirm 13 | PGV04 Ab binding 27
CCCCCCCCN1C(=O)[C@@H](CC(=O)N2CCCCC2)C[C@@]2(C(=O)OC)C1=C[C@H](C1CCCC1)O[C@@H]2C	none (no result: hiPSC survival, Arrestin-AP2 inh, ABCB6 inh MLPCN)
O=C(Nc1nc2c(Cl)cccc2s1)c1ccc([N+](=O)[O-])o1	none
O=C(N/N=C/c1ccsc1)c1cc(-c2ccncc2)nc2ccccc12	none
Cc1ccc(-c2c3c([nH]c(=S)c2C#N)CCCC3)o1	PG9 binder 16 | PG9 bind confirm 8.7 | PGV04 Ab binding inactive | PG9 bind DR inactive | PGV04 binding DR inactive | PG126 DR counter inactive
CCC(=O)c1cn(CC(=O)Nc2cccc(C)c2C)c2ccccc12	PG9 binder 9.9 | PG9 bind confirm 18.9 | PGV04 Ab binding 23.1
Cc1cc(N2C(=O)C(O)=C(C(=O)c3cc4ccccc4o3)C2c2cccc(Br)c2)no1 (stereo not given)	PG9 binder 38 | PG9 bind confirm 43 | PGV04 Ab binding 56
O=C(Cc1c[nH]c2ccccc12)Nc1ccc(Nc2cccnc2)cc1	none (no result: hiPSC survival, Arrestin-AP2 inh, ABCB6 inh MLPCN)
CSc1nc(SCCN(C)C)c2c3c(sc2n1)COC(C)(C)C3	none
Cc1cc(C)nc(N/N=C/C2=C(N3CCOCC3)C(=C\c3ccc(Cl)cc3)/CC2)n1	none
Cc1ccc(Cl)cc1NC(=O)OCCN(C)C(=O)Nc1cc(Cl)ccc1C	none (no result: hiPSC survival, Arrestin-AP2 inh, ABCB6 inh MLPCN)
O=C(CCCn1c(=S)[nH]c2cc3c(cc2c1=O)OCO3)NCc1ccccc1Cl	PG9 binder 19 | PG9 bind confirm 21 | PGV04 Ab binding 21 | PG9 bind DR inactive | PGV04 binding DR inactive | PG126 DR counter inactive
COc1ccc2c(c1)c1nc3n(c(=O)c1n2CC(=O)Nc1ccccc1)CCCS3	PG9 binder 13.4 | PG9 bind confirm 26.5 | PGV04 Ab binding 35.7
O=C(CCCn1c(SCc2cccc(F)c2)nc2ccccc2c1=O)NCC1CCCO1 (stereo not given)	PG9 binder 13 | PG9 bind confirm 9.5 | PGV04 Ab binding 13
O=C(CNC(=O)c1sc2ccccc2c1Cl)Nc1ccccc1F	PG9 binder 12.1 | PG9 bind confirm 16.5 | PGV04 Ab binding 32.5
CCN/N=C(\Cc1nc2ccccc2[nH]1)c1ccccc1	none
